ChEMBL document CHEMBL1781962, “Development of Fluorescent Ligands for the Human 5-HT1A Receptor” (ACS Med Chem Lett, 2010)
Activity calls are given as the source filed them. The rule behind the calls is not given here.

Experiments:
[1] = target: T1, 5-hydroxytryptamine receptor 1A (Homo sapiens, UniProt P08908); experiment: Displacement of [3H]8-OH-DPAT from human 5HT1A receptor expressed in EBNA gene-positive HEK293 cells after 120 mins; type: cell-based
T1 sequence (P08908 whole entry): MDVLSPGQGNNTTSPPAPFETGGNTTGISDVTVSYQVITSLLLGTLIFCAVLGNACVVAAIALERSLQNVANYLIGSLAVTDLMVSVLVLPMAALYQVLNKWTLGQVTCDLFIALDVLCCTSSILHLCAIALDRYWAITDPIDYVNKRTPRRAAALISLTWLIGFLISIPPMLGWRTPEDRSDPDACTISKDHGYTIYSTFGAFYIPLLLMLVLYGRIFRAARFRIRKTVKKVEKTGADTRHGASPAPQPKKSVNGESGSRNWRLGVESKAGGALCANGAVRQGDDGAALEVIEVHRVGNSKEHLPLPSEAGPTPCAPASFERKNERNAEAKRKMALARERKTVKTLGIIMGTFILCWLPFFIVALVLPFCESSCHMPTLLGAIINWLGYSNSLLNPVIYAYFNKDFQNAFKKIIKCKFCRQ
Summary of the method: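 Radioligand competition binding with [3H]-8-hydroxy-DPAT on membranes from transfected HEK-293 EBNA cells expressing h5-HT1AR. Buffer was 50 mM Tris-HCl, 0.5 mM MgSO4, pH 7.4. Ki was obtained from IC50 by the Cheng-Prusoff equation. Values are means ± SEM of 2–4 independent experiments, each run in triplicate.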

[2] = target: 5-hydroxytryptamine receptor 5A (Homo sapiens) (UniProt P47898); experiment: Binding affinity to human 5HT5A receptor at 1 uM by radioligand displacement assay
Summary of the method: (§1)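 Selectivity screen by radioligand binding at the 5-HT2A, 5-HT4e, 5-HT5a, 5-HT6 and 5-HT7 receptors. Test compound was used at a single concentration of 1 μM. Read-out was percent displacement of the corresponding radioligand.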

[3] = target: T1, 5-hydroxytryptamine receptor 1A; experiment: Binding affinity to human 5HT1A receptor expressed in HEK-293 EBNA cell membranes by [3H]-8-hydroxy-DPAT radioligand binding
[4] = target: 5-hydroxytryptamine receptor 4 (Homo sapiens) (UniProt Q13639); experiment: Binding affinity to human 5-HT4e receptor at 1 uM by radioligand displacement assay; summary of the method: as §1
[5] = target: 5-hydroxytryptamine receptor 7 (Homo sapiens) (UniProt P34969); experiment: Displacement of [3H]LSD from human 5HT7 receptor expressed in HEK293 cells at 1 uM after 120 mins by scintillation counting; type: cell-based; summary of the method: as §1
[6] = target: 5-hydroxytryptamine receptor 2A (Homo sapiens) (UniProt P28223); experiment: Binding affinity to human 5HT2A receptor at 1 uM by radioligand displacement assay; summary of the method: as §1
[7] = target: 5-hydroxytryptamine receptor 6 (Homo sapiens) (UniProt P50406); experiment: Displacement of [3H]LSD from human 5HT6 receptor expressed in HEK293 cells after 120 mins by radioligand displacement assay; type: cell-based; summary of the method: as §1
Sequence of 5-hydroxytryptamine receptor 6 (Homo sapiens) (P50406 whole entry): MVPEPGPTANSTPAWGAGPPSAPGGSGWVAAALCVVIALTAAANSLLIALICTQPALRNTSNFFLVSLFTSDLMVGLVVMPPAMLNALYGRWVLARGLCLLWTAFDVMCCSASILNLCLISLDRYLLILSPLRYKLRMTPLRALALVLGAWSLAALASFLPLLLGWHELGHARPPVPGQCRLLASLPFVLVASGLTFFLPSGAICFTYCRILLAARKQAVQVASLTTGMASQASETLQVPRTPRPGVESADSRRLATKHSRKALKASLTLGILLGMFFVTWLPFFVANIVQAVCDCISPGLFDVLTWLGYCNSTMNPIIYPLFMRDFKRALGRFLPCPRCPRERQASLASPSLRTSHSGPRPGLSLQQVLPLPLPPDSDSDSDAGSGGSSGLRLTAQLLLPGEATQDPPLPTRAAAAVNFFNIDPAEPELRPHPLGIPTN

Sequence of 5-hydroxytryptamine receptor 7 (Homo sapiens) (P34969 whole entry): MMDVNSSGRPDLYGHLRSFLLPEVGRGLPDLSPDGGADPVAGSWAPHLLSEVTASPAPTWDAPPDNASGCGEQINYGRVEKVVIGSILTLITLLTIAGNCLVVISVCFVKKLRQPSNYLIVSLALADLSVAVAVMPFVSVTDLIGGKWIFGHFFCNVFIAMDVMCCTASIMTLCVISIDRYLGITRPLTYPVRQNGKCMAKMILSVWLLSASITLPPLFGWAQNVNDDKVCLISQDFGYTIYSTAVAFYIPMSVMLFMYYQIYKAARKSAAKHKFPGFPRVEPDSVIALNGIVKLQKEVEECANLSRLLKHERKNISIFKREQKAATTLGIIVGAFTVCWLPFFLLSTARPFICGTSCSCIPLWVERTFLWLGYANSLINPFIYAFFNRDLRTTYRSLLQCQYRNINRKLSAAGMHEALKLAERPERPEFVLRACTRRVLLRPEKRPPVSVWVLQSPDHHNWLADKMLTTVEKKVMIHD
Sequence of 5-hydroxytryptamine receptor 5A (Homo sapiens) (P47898 whole entry): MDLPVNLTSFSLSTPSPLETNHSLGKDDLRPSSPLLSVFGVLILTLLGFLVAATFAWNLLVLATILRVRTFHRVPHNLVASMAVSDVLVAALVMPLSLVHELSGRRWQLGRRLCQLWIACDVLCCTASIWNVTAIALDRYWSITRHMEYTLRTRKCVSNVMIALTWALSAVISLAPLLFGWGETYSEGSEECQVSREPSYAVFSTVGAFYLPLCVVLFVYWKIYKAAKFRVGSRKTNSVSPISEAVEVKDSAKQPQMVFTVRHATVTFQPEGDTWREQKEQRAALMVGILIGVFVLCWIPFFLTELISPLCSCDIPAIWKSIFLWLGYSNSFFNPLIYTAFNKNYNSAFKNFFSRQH
Sequence of 5-hydroxytryptamine receptor 2A (Homo sapiens) (P28223 whole entry): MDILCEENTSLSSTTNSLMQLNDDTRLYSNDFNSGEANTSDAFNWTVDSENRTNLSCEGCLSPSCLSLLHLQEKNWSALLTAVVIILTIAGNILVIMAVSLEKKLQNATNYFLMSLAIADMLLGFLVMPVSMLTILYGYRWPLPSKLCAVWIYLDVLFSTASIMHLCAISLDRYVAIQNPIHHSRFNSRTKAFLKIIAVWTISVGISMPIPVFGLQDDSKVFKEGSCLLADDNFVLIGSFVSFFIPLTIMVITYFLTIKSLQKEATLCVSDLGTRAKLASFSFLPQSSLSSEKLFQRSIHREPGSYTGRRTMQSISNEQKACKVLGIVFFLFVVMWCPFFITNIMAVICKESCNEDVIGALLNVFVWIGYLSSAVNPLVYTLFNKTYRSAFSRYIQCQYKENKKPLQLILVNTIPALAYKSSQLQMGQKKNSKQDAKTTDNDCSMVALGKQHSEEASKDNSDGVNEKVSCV
Sequence of 5-hydroxytryptamine receptor 4 (Homo sapiens) (Q13639 whole entry): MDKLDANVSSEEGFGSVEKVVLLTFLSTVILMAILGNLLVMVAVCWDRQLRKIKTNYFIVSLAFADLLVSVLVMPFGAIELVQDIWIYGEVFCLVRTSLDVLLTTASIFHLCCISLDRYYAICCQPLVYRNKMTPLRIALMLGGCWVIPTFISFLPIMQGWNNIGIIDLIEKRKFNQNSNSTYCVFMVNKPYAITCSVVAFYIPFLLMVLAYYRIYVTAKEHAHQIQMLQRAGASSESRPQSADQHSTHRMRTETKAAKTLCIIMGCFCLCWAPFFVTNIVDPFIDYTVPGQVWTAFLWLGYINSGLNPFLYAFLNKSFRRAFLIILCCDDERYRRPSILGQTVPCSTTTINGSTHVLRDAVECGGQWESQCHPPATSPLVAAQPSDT

Compound | Ki [1] [nM] | also measured
O=C1C2CCCN2C(=O)N1CCCCN1CCN(c2cccc3ccccc23)CC1 (stereo not drawn) | 2.4 | –
COc1ccccc1N1CCN(CCCCN2C(=O)C3CCCN3C2=O)CC1 (stereo not drawn) | 5.5 | –
COc1ccccc1N1CCN(CCCCN2C(=O)N3CCCC3(CCNCCCCCNS(=O)(=O)c3cccc4c(N(C)C)cccc34)C2=O)CC1 (stereo not drawn) | 7 | –
CN(C)S(=O)(=O)c1cccc2c(N3CCN(CCCCN4C(=O)C5CCCN5C4=O)CC3)cccc12 (stereo not drawn) | 350 | –
CN(C)c1cccc2c(S(=O)(=O)N3CCN(CCCCN4C(=O)C5CCCN5C4=O)CC3)cccc12 (stereo not drawn) | > 1000 | –
CN(C)S(=O)(=O)c1ccc2cccc(N3CCN(CCCCN4C(=O)C5CCCN5C4=O)CC3)c2c1 (stereo not drawn) | 2.4 | –
CN(C)S(=O)(=O)c1ccc2c(N3CCN(CCCCN4C(=O)C5CCCN5C4=O)CC3)cccc2c1 (stereo not drawn) | 98 | –
COc1ccccc1N1CCN(CCCCN2C(=O)N3CCCC3(CCCCNS(=O)(=O)c3cccc4c(N(C)C)cccc34)C2=O)CC1 (stereo not drawn) | 11 | –

Further compounds by falling Ki [1], results first:

Ki [1] [nM] | Compound | also measured
15 | COc1ccccc1N1CCN(CCCCN2C(=O)N3CCCC3(CCCCCCCNS(=O)(=O)c3cccc4c(N(C)C)cccc34)C2=O)CC1 (stereo not drawn) | –
9 | COc1ccccc1N1CCN(CCCCN2C(=O)N3CCCC3(CCCCNCCCCCNS(=O)(=O)c3cccc4c(N(C)C)cccc34)C2=O)CC1 (stereo not drawn) | –
5 | CN(C)c1cccc2c(S(=O)(=O)NCCCCCCCC34CCCN3C(=O)N(CCCCN3CCN(c5cccc6ccccc56)CC3)C4=O)cccc12 (stereo not drawn) | –
2 | CN(C)c1cccc2c(S(=O)(=O)NCCCCC34CCCN3C(=O)N(CCCCN3CCN(c5cccc6ccccc56)CC3)C4=O)cccc12 (stereo not drawn) | Activity [2]: > 80%; Ki [3]: 38 nM; Activity [4]: inactive; Activity [5]: > 80%; Activity [6]: > 80%; Activity [7]: inactive
